Laboratory results: paper PMC7315572 (ACS Omega, 2020)

Tests used:
erythroid cells = details: cited from earlier work
[1] = test system: K562 human myelogenous leukemia cells; assay: MTS cell viability assay in K562 cells; type: cell-based; details: 72 h
Outline: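 K562 cells were grown in IMDM with 10% FBS and 5% penicillin/streptomycin at 37 °C in 5% CO2. They were seeded at 2000 cells/well, left overnight, then given fresh medium containing the test compound for 72 h. MTS was added for 2 h, with absorbance read at 490 nm against a 690 nm reference. % cell death = (control − sample)/control × 100. IC50 came from dose-response curves, using triplicates from a single experiment ± SEM.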

[2] = test system: β-globin mRNA expression in human CD34+ erythroid progenitor cells; assay: β-globin mRNA expression in CD34+ erythroid progenitor cells by RT-qPCR; type: cell-based; details: for Fold increase in β-globin mRNA: concentration not given
[3] = test system: γ-globin mRNA expression in human CD34+ erythroid progenitor cells; assay: γ-globin mRNA expression in CD34+ erythroid progenitor cells by RT-qPCR; type: cell-based
[4] = test system: γ-globin mRNA expression in the K562 human myelogenous leukemia cell line; assay: γ-globin mRNA expression in K562 cells by RT-qPCR; type: cell-based; details: K562, concentration not printed (at or near LSD1 IC50)
Townes SS mice = assay: HbF induction in Townes SS mice; type: in vivo, mouse; details: 10 mg/kg, 2 weeks of treatment
Outline: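 Townes SS mice were dosed at 10 mg/kg for 2 weeks (route not specified). F-cells and F-reticulocytes were counted by flow cytometry on 5–10 μL of tail-vein blood. γ-Globin was measured by HPLC against each animal's pretreatment baseline. Each value is the mean of three animals + SEM.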

recombinant LSD1/CoREST = recombinant LSD1/CoREST (Homo sapiens, UniProt O60341); details: IC50 ND; cited from earlier work
spermine oxidase (SMOX) = details: cited from earlier work

N[C@@H]1C[C@H]1c1ccccc1 (racemic) [Tranylcypromine, tranylcypromine]
Induction of HbF in erythroid cells (in words) (erythroid cells): dose-dependent induction
Cytotoxicity in K562 cells (in words) [1]: minimal cytotoxicity

NC(=O)NO [HU, hydroxyurea]
Fold increase in β-globin mRNA [2]: no effect
Increase in γ-globin mRNA (in words, compared with K562) [3]: analogous to levels observed in the K562 line
Fold increase in γ-globin mRNA expression [4]: 2.3 fold

c1ccc([C@@H]2C[C@H]2NC2CCNCC2)cc1 [compound 2]
Effect on β-globin mRNA levels (in words) ([2]; both 20 and 50 nM): marked decrease

Nc1n[nH]c(NCc2ccccc2Oc2ccc(-c3ccccc3)cc2)n1 [compound 8]
Increase in HbF-containing erythrocytes (F-cells) (Townes SS mice; Townes SS mice, flow cytometry): significant increases
Increase in γ-globin (HbF content) by HPLC relative to baseline/pretreatment (Townes SS mice; Townes mouse): 87%
LSD1 % inhibition at 10 μM (recombinant LSD1/CoREST): ND (50.0% inhibition at 10 μM)[52]
Inhibition of spermine oxidase (SMOX) (in words) (spermine oxidase (SMOX)): inhibit

Hemin
Fold increase in β-globin mRNA [2]: 1.4 fold
Increase in γ-globin mRNA (in words, compared with K562) [3]: analogous to levels observed in the K562 line
Fold increase in γ-globin mRNA expression [4]: 2.4 fold
